Bioassay records: PubChem, Sanford-Burnham Center for Chemical Genomics
The list is not random: actives were taken first. Their share in the collection is about 1.6%.
FLuc act counter: firefly luciferase counter-screen for stimulation assays; AID 1027; activation factor at 10 µM; 200,000 tested, under 10 active; ATPlite luciferase biochemical, luminescence, 10 min; 0 = ATP-free wells, 1 = DMSO control;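 active = luciferase activation factor, scaled between plate controls, of at least 2 with compound at 10 µM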
Target sequence (P08659 whole entry, looked up): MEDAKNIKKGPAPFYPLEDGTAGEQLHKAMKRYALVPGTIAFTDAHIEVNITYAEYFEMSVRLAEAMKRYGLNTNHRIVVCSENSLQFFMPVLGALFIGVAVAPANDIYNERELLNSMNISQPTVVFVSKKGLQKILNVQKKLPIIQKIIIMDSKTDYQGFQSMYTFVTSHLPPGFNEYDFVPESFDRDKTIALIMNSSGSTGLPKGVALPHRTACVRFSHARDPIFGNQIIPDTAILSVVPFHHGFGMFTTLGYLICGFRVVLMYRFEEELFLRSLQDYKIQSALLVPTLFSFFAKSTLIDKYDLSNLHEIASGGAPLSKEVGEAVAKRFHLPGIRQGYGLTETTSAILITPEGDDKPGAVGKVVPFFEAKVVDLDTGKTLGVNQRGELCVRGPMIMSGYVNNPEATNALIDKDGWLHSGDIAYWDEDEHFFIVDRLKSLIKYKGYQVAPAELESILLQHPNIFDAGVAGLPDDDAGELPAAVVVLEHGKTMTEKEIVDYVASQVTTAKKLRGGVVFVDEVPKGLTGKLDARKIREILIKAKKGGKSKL
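Material: Luciferase/luciferin reagent mix | Doses: Test compounds dosed from 2 mM stocks in 100% DMSO | Timing: 10 min incubation after luciferase reagent addition, room temperature | Measured by: Luminescence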
C8 TRAIL sens: sensitizes caspase-8 expressing cells to TRAIL; NB7+C8 cells + TRAIL, ATPlite viability luminescence; AID 624354; 360,000 compounds, 1% hits; inhibition (viability loss, TRAIL sensitization), % at 10 µM;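 active = compounds causing at least 50% loss of cell viability in the single-dose screen, relative to plate controls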
FLuc inh counter: inhibits firefly luciferase, flagging false hits in luciferase inhibition screens | ATPLite firefly luciferase biochemical luminescence, 10 min | inhibition, % at 10 µM | 200,000 compounds, 1.5% hits | P08659 | AID 1006;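 active = inhibition above about 50% when tested at 10 µM, limit read from the data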
PPC-1+TRAIL kill: kills PPC-1 cancer cells in the presence of TRAIL; PPC-1 cells + TRAIL, ATPLite viability luminescence; cell killing (% activity), % at 4 µM or 5 µM; 220,000 compounds, 0.41% hits; AID 1443;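 active = cell killing above 50% in the first pass at 4 µM, then a duplicate retest at 5 µM averaging 50% or more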;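 also: plate controls were cells with TRAIL plus DMSO for no effect and medium-only wells lacking cells for full effect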
* hit, by the source's call.

How did CCOC(=O)c1c(C)oc2c(F)c(F)c(F)c(F)c2c1=O do in these assays?
FLuc act counter: 1; C8 TRAIL sens: 94*; FLuc inh counter: -5; PPC-1+TRAIL kill: 21

How did COc1ccc(S(=O)(=O)Nc2ccccc2)cc1 do in these assays?
C8 TRAIL sens: 22

Results for O=C(Nc1ccc(NC(=O)C2CCCCC2)cn1)c1ccco1 ?
FLuc act counter: 0.1; C8 TRAIL sens: 70*; FLuc inh counter: 86*; PPC-1+TRAIL kill: 58*

How did Cc1ccc(C(=O)/C=C/c2ccc3c(c2)OCO3)o1 do in these assays?
FLuc act counter: 0.2; C8 TRAIL sens: -10; FLuc inh counter: 80*; PPC-1+TRAIL kill: 9

What do the screens show for `Cc1nnsc1C(=O)NC1CCCc2c1cnn2-c1ccc(C(C)(C)C)cc1` (centres undefined)?
C8 TRAIL sens: 24

What do the screens show for `COc1ccc(NC(=O)c2cc([N+](=O)[O-])ccc2N2CCCC2)cc1S(N)(=O)=O`?
C8 TRAIL sens: 10

What do the screens show for `Cc1nc2c(ccc3nc(NC(=O)c4ccc5c(c4)OCCO5)sc32)s1`?
FLuc act counter: 0.1; C8 TRAIL sens: 80*; FLuc inh counter: 86*; PPC-1+TRAIL kill: 46

What do the screens show for `Cc1ccc2c(c1)-c1nc3ccccc3cc1C2=NC1CCCCC1`?
FLuc act counter: 0.9; C8 TRAIL sens: 51*; FLuc inh counter: 5; PPC-1+TRAIL kill: 25

How did O=C(Nc1nc(-c2nc3ccccc3s2)cs1)C1CC1 do in these assays?
FLuc act counter: 0.5; C8 TRAIL sens: 52*; FLuc inh counter: 54*; PPC-1+TRAIL kill: 28

What do the screens show for `COc1cc(Nc2ccc(S(N)(=O)=O)cc2)c([N+](=O)[O-])nc1[N+](=O)[O-]`?
C8 TRAIL sens: 30

What do the screens show for `COc1cccc(CNC(=O)Cc2ccc(NC(=O)C3=C(C)OCCS3)cc2)c1`?
C8 TRAIL sens: 56*

Results for Cn1c(NCc2ccc(Cl)cc2)nc2ccccc21 ?
FLuc act counter: 0.5; C8 TRAIL sens: 31; FLuc inh counter: 51*; PPC-1+TRAIL kill: 23

Results for CC(C)Cc1nc2oc3c(Cl)ncnc3c2c2c1CCC2 ?
FLuc act counter: 1; C8 TRAIL sens: 85*; FLuc inh counter: -4; PPC-1+TRAIL kill: 45

How did CCn1c(=O)n(CC)c2cc(N3CCCC3)c(NC(=O)c3cc(Cl)ccc3OC)cc21 do in these assays?
C8 TRAIL sens: 20

How did CC1(C)CC(=O)C=C(c2ccccc2-c2ccc3cc[nH]c3c2)C1=O do in these assays?
C8 TRAIL sens: -18

Results for Cc1ccc(C(=O)O)cc1N1C(=O)c2cccc3c([N+](=O)[O-])ccc(c23)C1=O ?
C8 TRAIL sens: 17

Results for Cc1ccc(CN2CC(C(=O)NCCC3=CCCCC3)CC2=O)cc1 (centres undefined) ?
C8 TRAIL sens: -6

How did CC[C@H](C)[C@@H](CNC)NC[C@@H](Cc1ccc(O)cc1)NCC(C)(C)C do in these assays?
C8 TRAIL sens: 5

What do the screens show for `Cc1ccc2ccccc2c1CSc1nc(N)nc2c1ncn2CC(C)C`?
C8 TRAIL sens: 21

How did N/C(=N\OC(=O)COc1ccc(Cl)cc1Cl)c1ccccn1 do in these assays?
FLuc act counter: 0.5; C8 TRAIL sens: 54*; FLuc inh counter: 50; PPC-1+TRAIL kill: 41

Results for O=C(NC(=S)Nc1nc2ccccc2s1)c1cccs1 ?
FLuc act counter: 0.1; C8 TRAIL sens: 84*; FLuc inh counter: 90*; PPC-1+TRAIL kill: 13

What do the screens show for `COC(=O)c1sc(S(=O)(=O)N2CCCCC2C)c(C(=O)OC)c1C` (centres undefined)?
C8 TRAIL sens: 7

Results for CC(C)CC(=O)N1CCN(c2ccc(NC(=O)c3ccco3)cc2)CC1 ?
C8 TRAIL sens: -15

What do the screens show for `COc1ccc(NC(=O)Nc2nc(C(N)C3CCCCC3)cs2)cc1` (centres undefined)?
C8 TRAIL sens: 14

What do the screens show for `COc1ccc(C(=O)c2coc(-c3ccccc3C(=O)O)c2C(=O)O)cc1`?
FLuc act counter: 1; C8 TRAIL sens: -20; FLuc inh counter: -3; PPC-1+TRAIL kill: 7

How did O=C(Nc1cccc(C(=O)NC2CC2)c1)c1ccccc1 do in these assays?
C8 TRAIL sens: -9

Results for CC(C)(C)c1ccc2c(c1)OC(C(=O)N/N=C\c1ccncc1)CO2 (centres undefined) ?
C8 TRAIL sens: -5; PPC-1+TRAIL kill: -5

What do the screens show for `O=C(Nc1ccccc1)c1nc[nH]c1C(=O)NCCCCNC(=O)c1[nH]cnc1C(=O)Nc1ccccc1`?
C8 TRAIL sens: 29

What do the screens show for `COc1cccc(N2CCN(Cc3nc4scc(-c5ccccc5)c4c(=O)[nH]3)CC2)c1`?
FLuc act counter: 1.1; C8 TRAIL sens: -7; FLuc inh counter: -6; PPC-1+TRAIL kill: 1

What do the screens show for `COc1ccc(C(=O)Nc2ccc(NC(=O)Cc3ccccc3)cn2)cc1`?
C8 TRAIL sens: 21

How did OCCOCCN1CCN(C2=Nc3ccccc3Sc3ccccc32)CC1 do in these assays?
FLuc act counter: 1; C8 TRAIL sens: 1; FLuc inh counter: 0; PPC-1+TRAIL kill: 24

How did CC(=Nc1ccccc1)c1sc2ccccc2c1O do in these assays?
FLuc act counter: 0.4; C8 TRAIL sens: 35; FLuc inh counter: 61*; PPC-1+TRAIL kill: 30

How did Cc1ccc(C(=O)COC(=O)c2cccc(NC(=O)c3ccc([N+](=O)[O-])cc3[N+](=O)[O-])c2)cc1 do in these assays?
FLuc act counter: 0; C8 TRAIL sens: 18; FLuc inh counter: 96*; PPC-1+TRAIL kill: 33

What do the screens show for `COC(=O)Cc1ccc2sc(-c3ccccc3)nc2c1`?
FLuc act counter: 0.2; C8 TRAIL sens: 63*; FLuc inh counter: 83*; PPC-1+TRAIL kill: 44

Results for CCCCCCCCCCCCCC(=O)NO ?
C8 TRAIL sens: 40

How did Cc1cc(NCCCN2CCOCC2)n2ncc(-c3ccc(Cl)cc3)c2n1 do in these assays?
FLuc act counter: 1; C8 TRAIL sens: 27; FLuc inh counter: -1; PPC-1+TRAIL kill: -19

Results for COc1cc(C2Nc3ccccc3C(=O)N2c2ccc3c(c2)OCCO3)ccc1OCC(C)C (centres undefined) ?
FLuc act counter: 0.9; C8 TRAIL sens: 55*; FLuc inh counter: 10; PPC-1+TRAIL kill: 27

What do the screens show for `CC1=NN(c2ccccc2)C(=O)/C1=C\c1cc(C)n(-c2cccnc2)c1C`?
C8 TRAIL sens: -9; PPC-1+TRAIL kill: 1

Results for O=[N+]([O-])c1ccc(-[n+]2ccc3ccccc3c2)c([N+](=O)[O-])c1 ?
C8 TRAIL sens: 55*

What do the screens show for `O=C(NC(=S)Nc1ccc(Br)cn1)c1cccs1`?
FLuc act counter: 0.3; C8 TRAIL sens: 65*; FLuc inh counter: 72*; PPC-1+TRAIL kill: 17

Results for CCOc1ccc(-c2cc(C(=O)N/N=C(\C)c3cccnc3)c3ccccc3n2)cc1 ?
C8 TRAIL sens: 68*

How did CC1(C)CN(c2ccccc2)C(=O)[C@H]1CC(=O)Nc1ccccc1 do in these assays?
C8 TRAIL sens: -9

How did CCN=c1scc(C)n1/N=C/c1ccc(O)c(O)c1O do in these assays?
FLuc act counter: 0.2; C8 TRAIL sens: 12; FLuc inh counter: 76*; PPC-1+TRAIL kill: 20

Results for O=C(/C=C/c1cccc(F)c1)N1CCc2ccccc21 ?
FLuc act counter: 0.4; C8 TRAIL sens: 64*; FLuc inh counter: 62*; PPC-1+TRAIL kill: 43

What do the screens show for `Cc1ccc(-c2nc(N/N=C/c3cccc([N+](=O)[O-])c3)c3ccccc3n2)cc1`?
FLuc act counter: 0.2; C8 TRAIL sens: 64*; FLuc inh counter: 82*

What do the screens show for `COc1ccc(C(=O)Nc2cccc(/C=C/c3nc4ccccc4c(=O)[nH]3)c2)cc1`?
C8 TRAIL sens: 76*; PPC-1+TRAIL kill: 9
